Runt-SMMHC FRET = inhibitors of human RUNX1 Runt domain binding to CBFb-SMMHC; inhibition, % at 20 µM; Q01196+Q13951; actives 0.74% (n = 220,000); AID 1434; Cerulean-Runt/Venus-CBFb-SMMHC FRET ratio 530/480, 1 h;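 active = mean inhibition across duplicate retests at 20 µM reaching about 50%, limit read from the data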;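 also: inhibitors lower the FRET ratio by blocking Runt binding to CBFb-SMMHC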
Target sequence (Q01196 whole entry, looked up, the tested form may be a part): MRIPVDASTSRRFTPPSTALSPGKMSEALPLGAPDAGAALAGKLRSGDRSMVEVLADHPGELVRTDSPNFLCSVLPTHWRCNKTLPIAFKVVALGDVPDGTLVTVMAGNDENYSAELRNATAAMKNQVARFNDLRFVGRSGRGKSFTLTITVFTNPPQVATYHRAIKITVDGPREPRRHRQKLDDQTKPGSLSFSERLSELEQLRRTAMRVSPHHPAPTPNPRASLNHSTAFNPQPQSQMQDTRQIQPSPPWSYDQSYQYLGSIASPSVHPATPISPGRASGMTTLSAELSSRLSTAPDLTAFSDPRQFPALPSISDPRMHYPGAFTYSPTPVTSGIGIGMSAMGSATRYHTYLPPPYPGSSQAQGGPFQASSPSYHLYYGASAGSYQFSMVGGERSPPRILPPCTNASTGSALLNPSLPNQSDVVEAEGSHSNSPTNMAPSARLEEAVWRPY
Target sequence (Q13951 whole entry, looked up, the tested form may be a part): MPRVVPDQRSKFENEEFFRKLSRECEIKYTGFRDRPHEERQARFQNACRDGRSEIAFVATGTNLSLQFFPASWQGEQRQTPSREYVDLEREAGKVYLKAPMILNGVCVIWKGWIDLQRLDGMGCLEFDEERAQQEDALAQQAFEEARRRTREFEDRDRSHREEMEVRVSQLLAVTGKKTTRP
RanGTP-Impb inh = inhibitors of RanGTP-importin-beta interaction, primary screen, biochemical, FRET, CFP-Ran, YFP-importin-beta, homogeneous | cell-free CFP-Ran/YFP-importin-beta FRET ratio | inhibition, % (test concentration not listed) | actives 1.1% (n = 300,000);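 active = more than half of the replicate wells show a fall in the fluorescence ratio signal beyond about 16%, limit read from the data, passing the limit was not always enough; inconclusive = exactly half of the replicate wells pass the set limit; inactive = fewer than half of replicates pass the limit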
Runt-CBFb FRET = Runt domain-CBFb interaction inhibition; actives 0.46% (n = 220,000); Cerulean-Runt/Venus-CBFb FRET ratio 530/480, 1 h; Q01196+Q13951; inhibition, % at 20 µM;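 active = inhibition over about 50% at 20 µM in the single-dose screen, limit read from the data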
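Buffer or medium: Tris pH 7.5 buffer with BSA. Assay system: Cerulean-labeled Runt domain protein. Amount: each fluorescent fusion protein 100 nM. Read-out basis: loss of energy transfer signal. Incubation: 1 h compound exposure, room temperature. Probe or stimulus: Venus-CBFb binding partner, 100 nM. Detection: FRET, excitation 422 nm, emission at 530 and 480 nm.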
eIF4E 4G PPI = inhibitors of eIF4E and eIF4G interaction in translation initiation | P63073+Q04637 | TR-FRET eIF4E-eIF4GI(517-606) binding, 2 h | AID 782 | actives 0.37% (n = 220,000) | inhibition, % at 21.7 µM;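 active = inhibition above about 30%, limit read from the data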
PERK inh = blocks human PERK kinase. Q9NZJ5. AID 1416. CHO PERK-DD fusion, SEAP luminescence translation reporter. inhibition, % at 5.6 µM. actives 0.17% (n = 220,000);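 active = inhibition above the mean inhibition of all tested compounds plus 3 SD, set separately per screening campaign, cut at about 2.9% in these data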;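 also: PERK kinase domain activated by AP20187 dimerizer at 100 nM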
Hck-Nef inh = blocks Nef-activated human Hck kinase; P08631; Recombinant Hck-YEEI plus Nef, Z-Lyte FRET kinase assay; inhibition, % at 20 µM; actives 0.68% (n = 220,000);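 active = Hck-Nef kinase inhibition above about 50%, limit read from the data; inactive = inhibition below that limit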
A number is an active result; n = inactive; u = inconclusive; x = no result given; ! = not confirmed by another sample; [ ] = another dose, or the depositor's remark. This is a sample that favours compounds with a hit; in the whole collection about 2.2% have one here.

SMILES	Runt-SMMHC FRET	RanGTP-Impb inh	Runt-CBFb FRET	eIF4E 4G PPI	PERK inh	Hck-Nef inh
CCOc1cc(/C=C(/C#N)c2nc3ccccc3[nH]2)ccc1OCc1ccc(C(=O)O)o1	n	n	n	n	n	64.2
CC(NC(=O)C1CC12CCC2)c1ccccc1 (stereo not drawn)	n	n	n	n	n	n
O=c1[nH][nH]c2cc(=O)n(-c3cccc(C(F)(F)F)c3)nc12	n	n	n	n	n	n
O=C(c1cc2c(=O)n3ccccc3nc2s1)N1CCN(Cc2ccc3c(c2)OCO3)CC1	n	n	n	n	n	n
CC(NC(=O)Cc1ccccc1)C1COc2ccccc2O1 (stereo not drawn)	n	n	n	n	3.1	n
CN(C)c1ncc(/C=C2/C(=O)NC(=S)N(C3CCCCC3)C2=O)cn1	n	x	n	n	n	68
COc1cccc(CC(NC(C)=O)C(=O)NC2CCN(c3ncccc3[N+](=O)[O-])CC2)c1 (stereo not drawn)	n	n	n	n	n	n
O=S(=O)([N-]c1nc2ccccc2nc1-n1cc[n+](Cc2ccccc2)c1)c1ccccc1	n	u	n	n	n	n
COCc1cc(=O)n2c([nH]c3ccccc32)c1C#N	58.9	n	n	n	n	66.8
N=c1c(S(=O)(=O)c2ccccc2)cc2c(=O)n3ccccc3nc2n1CC1CCCO1 (stereo not drawn)	61	x	105	n	n	n
O=C(c1cccs1)N1C(=O)c2cccc3cccc1c23	n	n	n	n	n	n
N=c1oc2ccc(Br)cc2cc1C(=O)NCc1ccc(F)cc1	x	n	x	x	x	x
Cc1ccc(-n2c(O)c(/C=N/Nc3ccc(S(=O)(=O)N4CCOCC4)cc3[N+](=O)[O-])c3ccccc3c2=O)c(C)c1	n	n	n	n	n	n
O=C(O)CCNc1nc(-c2ccccc2)c2cc(Br)ccc2n1	x	19.9	x	x	x	x
O=C(Nc1cccc(C(F)(F)F)c1)c1cc2c(s1)-c1ccccc1OC2	87	41	n	n	n	n
COC(=O)/C(C#N)=C/c1c(N2CCN(C)CC2)nc2ccccn2c1=O	x	107.4	x	x	x	x
N#CC1=C(N)Oc2cc(N)ccc2C1c1ccc(F)cc1F (stereo not drawn)	x	125	x	x	x	x
O=[N+]([O-])c1ccc(/C=N/n2cn[nH]c2=S)cc1	n	n	n	n	n	105
Cc1ccc(-n2nc(-c3cccnc3)cc2C(=O)N2CCOCC2)c(C)c1	n	n	n	n	n	n
CCc1c(C)c(C#N)c2[nH]c3ccccc3n2c1=S	84	n	n	33	n	n
CCO[C@@H]1OC(C(=O)NC2CC2)=C[C@H](C2CC2)[C@H]1CCCO	n	30.4	n	n	x	n
C/C=C\C=C/C(=O)Nc1cccc(C2=NOC3(C2)C[C@@H](C(N)=O)N(C(=O)/C=C/C=C\C)C3)c1 (stereo partly drawn)	n	n	n	n	x	n
CCCNc1nc2nc3ccccn3c(=O)c2cc1C(=O)NCCN1CCOCC1	x	131	x	x	x	x
CCn1cc(C(=O)N2CCN(c3ccccc3)CC2)c(=O)c2cc(S(=O)(=O)N3CCOCC3)ccc21	x	n	x	x	x	x
COc1ccc(-n2c(-c3ccc(Br)cc3)c[n+]3c2CCC3)cc1	n	n	n	n	n	n
SMILES	Runt-SMMHC FRET	RanGTP-Impb inh	Runt-CBFb FRET	eIF4E 4G PPI	PERK inh	Hck-Nef inh
Cc1ccccc1CN(C)Cc1cc(=O)oc2c(C)c(C)ccc12	x	n	x	x	x	x
COc1ccc(NC(=O)c2ccccc2NC(=O)CSc2ccc(C)cc2)cc1	n	n	n	n	n	n
CCNC(=O)NC(=O)COC(=O)c1ccccc1SCC(=O)NC(=O)NCC	n	n	n	n	n	109.3
O=S(=O)(NCCN1CCOCC1)c1ccc(-c2ccc(S(=O)(=O)NCCN3CCOCC3)cc2)cc1	x	n	x	x	x	x
COCc1cc(/C=N\NC(=O)Cc2ccc(Cl)cc2)ccc1OC	n	n	n	n	n	n
O=C(CN1C(=O)CSc2ccc(S(=O)(=O)N3CCOCC3)cc21)NCCCN1CCOCC1	n	151.4	n	n	n	n
CCOC(=O)C1CCN(C(=O)c2cc3c(=O)n4ccccc4nc3s2)CC1	x	n	x	x	x	x
Cc1ccc(Cn2c(=N)c(C#N)cc3c(=O)n4cccc(C)c4nc32)cc1	x	63	x	n	n	n
CCSc1nc(N2CCOCC2)c2c(c1C#N)CC(C)(C)N(C)C2	91	n	95	n	n	n
Nc1ccc(Br)c2c1C(=O)c1ccccc1C2=O	n	n	n	n	n	n
CCCCn1c(NC(=O)c2ccc(F)cc2)c(C#N)c2nc3ccccc3nc21	x	18	x	x	x	x
CC(=O)C1=C(C)NC(SCc2ccc(C#N)cc2)=C(C#N)C1c1ccco1 (stereo not drawn)	n	x	n	44[fluorescence artefact?]	n	n
CCCCc1cc(=O)oc2cc(OCC(=O)N3CCOCC3)ccc12	x	n	x	x	x	x
COCCN(CCOC)Cc1c(O)ccc2c3c(c(=O)oc12)CCC3	92.6	n	n	n	n	72.0
Cn1c(=O)c2nc(NCc3ccccc3)cnc2n(C)c1=O	n	75	n	n	n	n
COc1ccc(C(=O)Cn2c(=N)n(C)c3ccccc32)cc1	n	n	n	n	n	n
COc1ccc2c(c1OC)CN(C)CCc1cc3c(cc1C(=O)C2)OCO3	n	n	n	n	n	n
COCCCNc1nc2c(c(=O)n(Cc3ccc(F)cc3)c(=O)n2C)n1C	x	n	x	x	x	x
Cc1cc(NCC2CCCO2)n2c(nc3ccccc32)c1C#N (stereo not drawn)	n	n	n	n	n	95
Cc1ccc2nc(Nc3ccc4[nH]c(=O)[nH]c4c3)c(-n3nc(C)cc3C)nc2c1	n	40.2	n	n	n	n
CCS(=O)(=O)N1CCC(C(=O)NCc2ccc(F)cc2)CC1	n	n	n	n	3.4	n
Cc1cc(=O)oc(C)c1C(=O)NNC(=O)C1(C)CC1Br (stereo not drawn)	n	n	n	n	n	n
Cc1ccc(C(=O)c2c3ccc(N)cc3nn2CCC(N)=O)cc1	x	n	x	x	x	x
O=C1CCCC2=C1C(c1ccc(Br)cc1)c1c([nH]c(=S)[nH]c1=O)N2 (stereo not drawn)	68.1	n	n	58.8	n	n
Cn1c2ccccc2c2nnc(NN)nc21	n	n	n	n	n	n
CC(C)CC(=O)Nc1ccc2ccccc2c1	n	n	n	n	3.2!	n
Nc1n[nH]c2cc(=O)n(-c3cccc(C(F)(F)F)c3)nc12	86	118	64	n	n	n
Oc1nc(Nc2ccccc2)sc1/C=C1\C=Nc2ccccc21	n	21	n	n	n	n

Source: PubChem BioAssay (several laboratories)
